These results are taken from article PMC9362842 (Bioconjugate chemistry, 2022).

Read-outs that look alike come from different tables or passages of the source. Marks after values point to notes of the source that are not given here.

For one series, the target named is GPC3 (Homo sapiens, UniProt P51654). Kind of series: Bio-layer interferometry. The format is binding. The note with it: BLI, immobilized GPC3 antigen, global fit. Background: BLI is a label-free optical method that tracks binding on a fibre tip over time.
Series [1] is classed as physicochemical. Conditions: pH 7.4, 25 °C, I = 0.1 M KCl; for pLa (−log [M]free): [M]total = 10^−6 M, [L]total = 10^−5 M. The procedure, abridged:
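Protonation constants of the free chelator are first determined by pH potentiometric titration (25 °C, 0.1 M KCl ionic strength), then La³⁺ stability constants (log KLaL) by the same method, all in triplicate. The fifth and sixth protonation constants are not determined over the pH ranges used. Conditional constants and pLa at pH 7.4 are calculated from the protonation and stability constants.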

For series [2] the following is noted: cited from earlier work.
The conditions of series [3]: cited from earlier work. The source holds these as a separate data set.
A further series concerns HepG2 (GPC3+) xenografts. The format is in vivo, athymic nude mice. Conditions: 100 nCi.
A short description of series [4]: Hydrolytic stability of the -NCS group in pH 9.1 NaHCO3 buffer. The format is physicochemical.

The term Kd denotes the constant that tells how readily two partners part at equilibrium. A high value points to lower affinity. The compound “GC33-BZM: H2BZmacropa-NCS conjugate of the antibody GC33” gave a Kd with GPC3 of 0.19 nM.
For the compound `O=C(O)CN1CCN(CC(=O)O)CCN(CC(=O)O)CCN(CC(=O)O)CC1` [H4DOTA, tetraazacyclododecane-1,4,7,10-tetraacetic acid], in series [1], the “pLa (−log [M]free)” value is listed as 16.62 and the “log K´La (conditional stability constant)” value (from here on “log K´La”) is on record as 15.67. Besides, in series [2] (0.1 M KCl), the “log KLaHL” value is reported as 2.5(2) ^ d and the “log KLaL (La^3+ stability constant)” value is 21.7(1) ^ d. Moreover, in series [3] (0.1 M KCl), the “log K1 (protonation constant)” value was 11.14^d, the “log K2 (protonation constant)” value is 9.69^d, the “log K3 (protonation constant)” value was 4.84^d and the “log K4 (protonation constant)” value is listed as 3.95^d.
Take `O=C(O)c1cccc(CN2CCOCCOCCN(Cc3cccc(C(=O)O)n3)CCOCCOCC2)n1` [H2macropa]: in series [1], the “pLa (−log [M]free)” value was 15.58 and the “log K´La” value is reported as 14.63. The “log KLaHL” value in series [2] (0.1 M KCl) is listed as 2.28(3) ^ c. In series [3] (0.1 M KCl), the “log K1 (protonation constant)” value is on record as 7.41(1)^c, the “log K2 (protonation constant)” value is reported as 6.85(1)^c, the “log K3 (protonation constant)” value is reported as 3.32(1)^c and the “log K4 (protonation constant)” value is given as 2.36(1)^c. The “log K5 (protonation constant)” value in series [3] (0.1 M KCl) is 1.69(1)^c.
Turning to “[^225Ac]Ac-GC33-BZM: ^225Ac-labeled GC33-BZM antibody radioconjugate”, the “tumor uptake compared with ^225Ac[Ac]-GC33-M” value in the series with HepG2 (GPC3+) xenografts (48 and 96 h) is given as “effectively indistinguishable”. The tumor uptake entry with HepG2 (GPC3+) xenografts (48 and 96 h post-injection) is reported as “clear, specific tumor uptake”.
With `O=C(O)CN(CCN(CC(=O)O)CC(=O)O)CC(=O)O` [H4EDTA, ethylenediamine tetraacetic acid], in series [1], the “pLa (−log [M]free)” value was 13.62 and the “log K´La” value is reported as 12.67. In series [2] (0.1 M), the “log KLaHL” value is 2.24 ^ e and the “log KLaL (La^3+ stability constant)” value is 15.46 ^ e. Also, in series [3] (0.1 M), the “log K1 (protonation constant)” value is given as 10.17^e, the “log K2 (protonation constant)” value is 6.11^e, the “log K3 (protonation constant)” value is recorded as 2.68^e and the “log K4 (protonation constant)” value was 2.00^e. Also, in series [3] (0.1 M), the “log K5 (protonation constant)” value was 1.5^e.
Take `O=C(O)CN(CCN(CC(=O)O)CC(=O)O)CCN(CC(=O)O)CC(=O)O` [H5DTPA, diethylenetriamine pentaacetic acid]: in series [1], the “pLa (−log [M]free)” value is on record as 16.22 and the “log K´La” value was 15.27. In addition, the “log KLaL (La^3+ stability constant)” value in series [2] (0.1 M) was 19.48 ^ e. Also, in series [3] (0.1 M), the “log K1 (protonation constant)” value is 10.45^e, the “log K2 (protonation constant)” value is 8.53^e, the “log K3 (protonation constant)” value is recorded as 4.28^e and the “log K4 (protonation constant)” value is recorded as 2.65^e. In addition, the “log K5 (protonation constant)” value in series [3] (0.1 M) is given as 1.82^e.
On to “GC33: glypican-3 (GPC3)-targeting antibody codrituzumab”, for which the Kd with GPC3 came to 0.042 nM.
`O=C(O)c1cccc(CN2CCOCCOCCN(Cc3cc(N=C=S)cc(C(=O)O)n3)CCOCCOCC2)n1` [H2macropa-NCS]: the “t1/2 of -NCS hydrolysis to the amine” value in series [4] (buffer, pH 9.1) is on record as 1.25 h. In addition, the “time to complete hydrolysis to the amine” value in series [4] (pH 9.1 NaHCO3 buffer, room temperature) is reported as “approximately 5 h”.
